Results: ChEMBL document CHEMBL1156951, “Oxazolomycins: natural product lead structures for novel antibacterials by click fragment conjugation” (2010)
Active and inactive are the calls of the source. No cut-off for these calls is given here.

Key:
Type in all cases: functional
[1] = test system: Staphylococcus aureus; experiment: Antibacterial activity against Staphylococcus aureus NCTC 6571 at 4 mg/ml by hole plate assay
Method in brief: (§1)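 Hole-plate bioassay with samples at 4 mg/ml in 7:3 DMSO/H₂O, loaded into wells of bioassay plates and incubated overnight at 37 °C. The read-out was inhibition zone diameter in mm (±1 mm).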

[2] = test system: Escherichia coli; experiment: Antibacterial activity against Escherichia coli X580 at 4 mg/ml by hole plate assay; conditions: for zone of inhibition at 4000 µg/mL: read-out: DIZ; method in brief: as §1
[3] = test system: Escherichia coli; experiment: Antibacterial activity against Escherichia coli X580 assessed as zone of diameter per molar relative to cephalosporin
Method in brief: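 Hole-plate agar diffusion: test solutions were loaded into wells of bioassay plates and incubated overnight at 37 °C. Inhibition zone diameters were measured, and relative potency was expressed as zone diameter per M of analyte against standards prepared with cephalosporin C.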

SMILES	diameter of the inhibition zone (DIZ) [1]	diameter of the inhibition zone (DIZ) [2]	zone of inhibition at 4000 µg/mL [2] [mm]	Activity [3] [%]	zone of inhibition at 4000 µg/mL ([1]; read-out: DIZ) [mm]
COC(=O)[C@]12CO[C@H](C(C)(C)C)N1C(=O)C(C)(C)[C@@]2(O)CCCCCCO	inactive	inactive			
COC(=O)[C@]1(CO)NC(=O)C(C)(C)[C@@]1(O)CCCCCc1cc(CNC(=O)C(C)(C)C(O)c2ccccc2)on1 (stereo partly drawn)	inactive		13		
COC(=O)[C@]12CO[C@H](C(C)(C)C)N1C(=O)C(C)(C)[C@@]2(O)C#CCCCCBr	inactive		14	0.05	
CCCCCCCC(O)C(C)(C)C(=O)NCc1cn(CCCCC#C[C@]2(O)C(C)(C)C(=O)N[C@@]2(CO)C(=O)OC)nn1 (stereo partly drawn)	inactive	inactive			
CCCCCCCC(O)C(C)(C)C(=O)NCc1cc(CCCCC[C@]2(O)C(C)(C)C(=O)N[C@@]2(CO)C(=O)OC)no1 (stereo partly drawn)	inactive		17	0.2	
COC(=O)[C@]12CO[C@H](C(C)(C)C)N1C(=O)C(C)(C)[C@@]2(O)C#CCCCCn1cc(CNC(=O)C(C)(C)C(O)c2ccccc2)nn1 (stereo partly drawn)	inactive		14		
CCCCCCCC(O)C(C)(C)C(=O)NCc1cn(CCCCC#C[C@]2(O)C(C)(C)C(=O)N3[C@@H](C(C)(C)C)OC[C@@]32C(=O)OC)nn1 (stereo partly drawn)	inactive		14		
CCCCCCCCC#C[C@]1(O)C(C)(C)C(=O)N2[C@@H](C(C)(C)C)OC[C@@]21C(=O)OC	inactive	inactive			
COC(=O)[C@]12CO[C@H](C(C)(C)C)N1C(=O)C(C)(C)[C@@]2(O)C#CCNC(=O)C(C)(C)C(O)c1ccccc1 (stereo partly drawn)	inactive		17	0.1	
CCCCCCCCC#C[C@]1(O)C(C)(C)C(=O)N[C@@]1(CO)C(=O)OC	inactive	inactive			
COC(=O)[C@]12CO[C@H](C(C)(C)C)N1C(=O)C(C)(C)[C@@]2(O)C#Cc1ccccc1		inactive			13
COC(=O)[C@]12CO[C@H](C(C)(C)C)N1C(=O)C(C)(C)[C@@]2(O)CCCCCc1cc(CNC(=O)C(C)(C)C(O)c2ccccc2)on1 (stereo partly drawn)	inactive	inactive			
COC(=O)[C@]12CO[C@H](C(C)(C)C)N1C(=O)C(C)(C)[C@@]2(O)CCCCCc1cc(CNC(=O)C(C)(C)C(O)CCCCc2ccccc2)on1 (stereo partly drawn)	inactive		15		
COC(=O)[C@]12CO[C@H](C(C)(C)C)N1C(=O)C(C)(C)[C@@]2(O)C#CCCCCn1cc(CNC(=O)C(C)(C)C(O)CCCCc2ccccc2)nn1 (stereo partly drawn)	inactive		13		
CC1(C)C(=O)N[C@@](CO)(C(=O)O)[C@]1(O)C#Cc1ccccc1	inactive	inactive			
COC(=O)[C@]1(CO)NC(=O)C(C)(C)[C@@]1(O)C#Cc1ccccc1	inactive	inactive			
COC(=O)[C@]12CO[C@H](C(C)(C)C)N1C(=O)C(C)(C)[C@@]2(O)C#CCCCCO	inactive	inactive			
COC(=O)[C@]1(CO)NC(=O)C(C)(C)[C@@]1(O)CCCCCc1cc(CNC(=O)C(C)(C)C(O)CCCCc2ccccc2)on1 (stereo partly drawn)	inactive		14	0.1	
CCCCCCCC(O)C(C)(C)C(=O)NCc1cc(CCCCC[C@]2(O)C(C)(C)C(=O)N3[C@@H](C(C)(C)C)OC[C@@]32C(=O)OC)no1 (stereo partly drawn)	inactive	inactive			
COC(=O)[C@]1(CO)NC(=O)C(C)(C)[C@@]1(O)C#CCCCCn1cc(CNC(=O)C(C)(C)C(O)c2ccccc2)nn1 (stereo partly drawn)	inactive		15		
COC(=O)[C@]1(CO)NC(=O)C(C)(C)[C@@]1(O)C#CCNC(=O)C(C)(C)C(O)c1ccccc1 (stereo partly drawn)	inactive	inactive			
COC(=O)[C@]1(CO)NC(=O)C(C)(C)[C@@]1(O)C#CCCCCn1cc(CNC(=O)C(C)(C)C(O)CCCCc2ccccc2)nn1 (stereo partly drawn)	inactive		14		
